Measurements from ChEMBL document CHEMBL1152649, “Synthesis, cytotoxicity and human telomerase inhibition activities of a series of 1,2-heteroannelated anthraquinones and anthra[1,2-d]imidazole-6,11-dione homologues” (2009).

Columns and labels:
Format in all cases: functional
[1] = Growth inhibition of human Hs 578T cells
Summary of the method: (§1)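 NCI 60 cancer cell line screen run per the Developmental Therapeutics Program protocol. Dose–response curves were plotted against log10 drug concentration for each cell line within its subpanel, and mean graph midpoint values were calculated.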

[2] = test system: T47D; assay: Growth inhibition of human T47D cells
Summary of the method: (§2)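 Assayed in the NCI 60 human cancer cell line panel under the Developmental Therapeutics Program protocol. For each line, dose–response curves were plotted against log10 drug concentration. In the one-dose screen at 10^-5 M, growth was given as percent of untreated control cells, and mean graph midpoint values were averaged.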

[3] = test system: MDA-MB-468; assay: Antiproliferative activity against human MDA-MB-468 cells assessed as cell growth at 10 uM; details: read-out: Activity
Summary of the method: (§3)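 NCI 60 cell line panel, single-dose screen (10^-5 M) run by the developmental therapeutics program protocol. Results are given as growth percent of treated cells relative to untreated control cells for each line.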

[4] = test system: IGROV-1; assay: Antiproliferative activity against human IGROV1 cells assessed as cell growth at 10 uM; details: read-out: Activity; summary of the method: as §3
[5] = test system: RXF 393; assay: Antiproliferative activity against human RXF393 cells assessed as cell growth at 10 uM; details: read-out: Activity; summary of the method: as §3
[6] = test system: CCRF-CEM; assay: Growth inhibition of human CCRF-CEM cells; summary of the method: as §1
[7] = test system: HL-60(TB); assay: Growth inhibition of human HL-60(TB) cells
Summary of the method: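 NCI 60-cell-line panel run under the Developmental Therapeutics Program protocol. Dose-response curves are plotted against log10 drug concentration for each cell line within its subpanel, and GI50 is read from these curves.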

[8] = test system: MOLT-4; assay: Growth inhibition of human MOLT4 cells; summary of the method: as §1
[9] = Growth inhibition of human […] cells; summary of the method: as §2
[10] = test system: EKVX; assay: Growth inhibition of human EKVX cells; summary of the method: as §1
[11] = test system: HOP-92; assay: Growth inhibition of human HOP92 cells; summary of the method: as §1
[12] = test system: NCI-H226; assay: Growth inhibition of human NCI-H226 cells; summary of the method: as §1
[13] = test system: NCI-H23; assay: Growth inhibition of human NCI-H23 cells; summary of the method: as §1
[14] = test system: NCI-H522; assay: Growth inhibition of human NCI-H522 cells; summary of the method: as §1
[15] = test system: COLO 205; assay: Growth inhibition of human COLO205 cells; summary of the method: as §1
[16] = test system: HCC 2998; assay: Growth inhibition of human HCC2998 cells; summary of the method: as §1
[17] = test system: HCT-116; assay: Growth inhibition of human HCT116 cells; summary of the method: as §1
[18] = test system: HT-29; assay: Growth inhibition of human HT-29 cells; summary of the method: as §1
[19] = test system: SF-295; assay: Growth inhibition of human SF295 cells; summary of the method: as §2
[20] = test system: SF-539; assay: Growth inhibition of human SF539 cells; summary of the method: as §2
[21] = test system: SNB-75; assay: Growth inhibition of human SNB75 cells; summary of the method: as §2
[22] = test system: LOX IMVI; assay: Growth inhibition of human LOXIMVI cells; summary of the method: as §1
[23] = test system: Malme-3M; assay: Growth inhibition of human MALME-3M cells; summary of the method: as §1
[24] = test system: M14; assay: Growth inhibition of human M14 cells; summary of the method: as §1
[25] = test system: SK-MEL-2; assay: Growth inhibition of human SK-MEL-2 cells; summary of the method: as §2
[26] = test system: SK-MEL-28; assay: Growth inhibition of human SK-MEL-28 cells; summary of the method: as §2
[27] = test system: SK-MEL-5; assay: Growth inhibition of human SK-MEL-5 cells; summary of the method: as §2
[28] = test system: UACC-257; assay: Growth inhibition of human UACC257 cells; summary of the method: as §2
[29] = test system: IGROV-1; assay: Growth inhibition of human IGROV1 cells; summary of the method: as §1
[30] = test system: OVCAR-5; assay: Growth inhibition of human OVCAR5 cells; summary of the method: as §1
[31] = test system: OVCAR-8; assay: Growth inhibition of human OVCAR8 cells; summary of the method: as §1
[32] = test system: NCI/ADR-RES; assay: Growth inhibition of human NCI/ADR-RES cells; summary of the method: as §1
[33] = test system: SK-OV-3; assay: Growth inhibition of human SKOV3 cells; summary of the method: as §2
[34] = test system: CAKI-1; assay: Growth inhibition of human Caki1 cells; summary of the method: as §1
[35] = test system: RXF 393; assay: Growth inhibition of human RXF393 cells; summary of the method: as §2
[36] = test system: SN12C; assay: Growth inhibition of human SN12C cells; summary of the method: as §2
[37] = test system: TK-10; assay: Growth inhibition of human TK10 cells; summary of the method: as §2
[38] = test system: UO-31; assay: Growth inhibition of human UO31 cells; summary of the method: as §2
[39] = test system: MCF7; assay: Growth inhibition of human MCF7 cells; summary of the method: as §1
[40] = read-out: LC50 (the source's name)

## O=C1c2ccccc2C(=O)c2c1ccc1nccnc21
[1]
  GI50: 14.1 µM
  LC50: > 100 µM
  TGI: 91.4 µM
[2]
  GI50: 12.6 µM
  LC50: > 100 µM
  TGI: 75.1 µM
[3]
  growth at 10 µM: 75.3%
[4]
  growth at 10 µM: 3.44%
[5]
  growth at 10 µM: 105%
[6]
  GI50: 2.46 µM
  TGI: > 100 µM
[6]; [40]
  CC50: > 100 µM
[7]
  GI50: 0.68 µM
  TGI: 11.5 µM
[7]; [40]
  CC50: 83.7 µM
[8]
  GI50: 3.65 µM
  TGI: > 100 µM
[8]; [40]
  CC50: > 100 µM
[9]
  GI50: 1.61 µM
  TGI: > 100 µM
[9]; [40]
  CC50: > 100 µM
[10]
  GI50: 3.45 µM
  TGI: 72.1 µM
[10]; [40]
  CC50: > 100 µM
[11]
  GI50: 22.5 µM
  TGI: > 100 µM
[11]; [40]
  CC50: > 100 µM
[12]
  GI50: 16.6 µM
  TGI: 95.2 µM
[12]; [40]
  CC50: > 100 µM
[13]
  GI50: 12 µM
  TGI: 70.3 µM
[13]; [40]
  CC50: > 100 µM
[14]
  GI50: 4.64 µM
  TGI: 32.5 µM
[14]; [40]
  CC50: > 100 µM
[15]
  GI50: 3.4 µM
  TGI: 28.4 µM
[15]; [40]
  CC50: > 100 µM
[16]
  GI50: 1.4 µM
  TGI: 83.5 µM
[16]; [40]
  CC50: > 100 µM
[17]
  GI50: 12.3 µM
  TGI: > 100 µM
[17]; [40]
  CC50: > 100 µM
[18]
  GI50: 7.01 µM
  TGI: > 100 µM
[18]; [40]
  CC50: > 100 µM
[19]
  GI50: 4.35 µM
  TGI: 32.3 µM
[19]; [40]
  CC50: > 100 µM
[20]
  GI50: 2.18 µM
  TGI: 53.7 µM
[20]; [40]
  CC50: > 100 µM
[21]
  GI50: 11.9 µM
  TGI: > 100 µM
[21]; [40]
  CC50: > 100 µM
[22]
  GI50: 4.2 µM
  TGI: 38.9 µM
[22]; [40]
  CC50: > 100 µM
[23]
  GI50: 4.48 µM
  TGI: 20.7 µM
[23]; [40]
  CC50: 70.8 µM
[24]
  GI50: 5.14 µM
  TGI: > 100 µM
[24]; [40]
  CC50: > 100 µM
[25]
  GI50: 12.7 µM
  TGI: 55.9 µM
[25]; [40]
  CC50: > 100 µM
[26]
  GI50: 21 µM
  TGI: 91.1 µM
[26]; [40]
  CC50: > 100 µM
[27]
  GI50: 3.93 µM
  TGI: 17.1 µM
[27]; [40]
  CC50: 44.4 µM
[28]
  GI50: 13 µM
  TGI: 68.3 µM
[28]; [40]
  CC50: > 100 µM
[29]
  GI50: 2.55 µM
  TGI: 35.9 µM
[29]; [40]
  CC50: > 100 µM
[30]
  GI50: 29.3 µM
  TGI: > 100 µM
[30]; [40]
  CC50: > 100 µM
[31]
  GI50: 5.07 µM
  TGI: > 100 µM
[31]; [40]
  CC50: > 100 µM
[32]
  GI50: 5.68 µM
  TGI: > 100 µM
[32]; [40]
  CC50: > 100 µM
[33]
  GI50: 6.95 µM
  TGI: > 100 µM
[33]; [40]
  CC50: > 100 µM
[34]
  GI50: 5.83 µM
  TGI: > 100 µM
[34]; [40]
  CC50: > 100 µM
[35]
  GI50: 6.43 µM
  TGI: > 100 µM
[35]; [40]
  CC50: > 100 µM
[36]
  GI50: 13.2 µM
  TGI: 92.7 µM
[36]; [40]
  CC50: > 100 µM
[37]
  GI50: 5 µM
  TGI: > 100 µM
[37]; [40]
  CC50: > 100 µM
[38]
  GI50: 3.02 µM
  TGI: 85.9 µM
[38]; [40]
  CC50: > 100 µM
[39]
  GI50: 0.72 µM
  TGI: 29.8 µM
[39]; [40]
  CC50: > 100 µM

## N#Cc1ccc(-c2nc3ccc4c(c3[nH]2)C(=O)c2ccccc2C4=O)cc1
[3]
  growth at 10 µM: 95%
[4]
  growth at 10 µM: 66.3%
[5]
  growth at 10 µM: 117%

## O=C1c2ccccc2C(=O)c2c1ccc1nc(-c3ccc4c(c3)OCO4)[nH]c21
[3]
  growth at 10 µM: 96.4%
[4]
  growth at 10 µM: 93.3%
[5]
  growth at 10 µM: 120%

## CC1(C)Nc2ccc3c(c2N1)C(=O)c1ccccc1C3=O
[3]
  growth at 10 µM: 77.2%
[4]
  growth at 10 µM: -2.8%
[5]
  growth at 10 µM: 85.1%
